Screening results from PubChem BioAssay.
eLon inh: inhibits E. coli Lon protease. P0A9M0. purified E. coli Lon protease, fluorescence polarization. inhibition, % at 7.94 µM. 360,000 compounds, 0.42% hits. AID 602123; in the data active = inhibition above about 13%, passing the limit was not always enough
PAD4 inh: inhibitors of human PAD4; Q9UM07; recombinant PAD4, RCA probe fluorescence polarization; inhibition, % at 6.36 µM; 330,000 compounds, 0.41% hits; AID 485272;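 active = percent inhibition above a cutoff equal to the mean of all tested compounds plus 3 SD, cut at about 15% in these data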
TDP2 inh: blocks human TDP2 phosphodiesterase activity | O95551 | recombinant TDP2, T5PNP hydrolysis, p-nitrophenol absorbance 415 nm | inhibition, % at 12.8 µM | 370,000 compounds, 0.34% hits;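 active = inhibition above the mean of all tested compounds plus 3 SD, set per campaign, cut at about 25% in these data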
Target sequence (O95551 whole entry, looked up): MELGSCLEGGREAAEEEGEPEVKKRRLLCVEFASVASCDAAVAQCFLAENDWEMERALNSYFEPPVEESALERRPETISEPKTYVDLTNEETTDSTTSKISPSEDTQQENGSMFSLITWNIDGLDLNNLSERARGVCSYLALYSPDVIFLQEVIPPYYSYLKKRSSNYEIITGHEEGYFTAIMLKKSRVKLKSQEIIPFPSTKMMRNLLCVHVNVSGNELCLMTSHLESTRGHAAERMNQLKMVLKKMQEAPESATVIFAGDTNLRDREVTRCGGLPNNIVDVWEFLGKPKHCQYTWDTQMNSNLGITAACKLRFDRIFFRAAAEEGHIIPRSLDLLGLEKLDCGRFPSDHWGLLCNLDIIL
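Read-out basis: percent inhibition. System: recombinant human TDP2. Buffer or medium: Mg2+-containing Tris-HCl buffer, pH 7.5. Repeats: single replicate. Timing: reaction 2 h, 37 °C. Benchmarks: high control without enzyme, low control DMSO plus TDP2. Probe or stimulus: 5 mM T5PNP. Doses: 12.8 µM only. Measured by: epi absorbance of p-nitrophenol freed from T5PNP by hydrolysis.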
GSTO1 counter: GSTO1 inhibition, counter-screen for RBBP9 inhibitors | P78417 | recombinant GSTO1, activity-based probe fluorescence polarization | inhibition, % at 5.96 µM | 300,000 compounds, 1.1% hits;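 active = inhibition above the campaign mean inhibition plus 3 SD, cut at about 35% in these data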
Target sequence (P78417 whole entry, looked up): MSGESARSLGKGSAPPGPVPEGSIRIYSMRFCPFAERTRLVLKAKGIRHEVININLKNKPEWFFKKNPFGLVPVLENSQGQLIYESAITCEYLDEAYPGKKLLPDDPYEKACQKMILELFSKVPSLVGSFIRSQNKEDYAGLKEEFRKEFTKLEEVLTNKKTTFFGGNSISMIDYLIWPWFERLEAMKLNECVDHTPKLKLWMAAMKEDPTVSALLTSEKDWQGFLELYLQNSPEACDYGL
PRMT1 inh: blocks human protein arginine methyltransferase 1. Q99873. recombinant PRMT1, activity-based probe fluorescence polarization. inhibition, % at 2.79 µM. AID 652257. 370,000 compounds, 1.3% hits;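 active = inhibition above about 21% made by adding two undisclosed values, limit read from the data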
PAD4 FP conf: PAD4 (human) inhibition, confirmed; shares compounds with PAD4 inh; recombinant PAD4, RCA probe fluorescence polarization; inhibition, % at 6.36 µM; 1,200 compounds, 28% hits; AID 488796;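 active = mean inhibition across replicates above the hit cutoff set by the earlier primary screen, cut at about 15% in these data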;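 note: inhibitors block active-site labeling by the probe so polarization falls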
Each line names hits and unclear results; the compound was inactive in the other large screens (follow-up assays come after a bar, where shown). In the library only some 2.5% were active in any assay of this set; here they are far more common.

NC(=S)NNc1cccc2cccnc12	PAD4 inh 29.4, GSTO1 counter 62.2 | PAD4 FP conf inactive
CCN(CC)S(=O)(=O)c1ccc(Cl)c(C(=O)Nc2cc(C)nn2-c2ccccc2C(F)(F)F)c1	PAD4 inh 18.2 (no result: eLon inh, TDP2 inh, PRMT1 inh) | PAD4 FP conf inactive
COc1ccc(S(=O)(=O)N(Cc2ccccc2)c2ccccc2C(=O)Nc2ccccc2C(=O)NCc2ccco2)cc1	none
COc1ccc(CN[C@@H]2CC[C@@]34CCCN3C(=O)CCC[C@H]4C2)cc1OC	none (no result: eLon inh, PAD4 inh, GSTO1 counter)
CCSc1ccc(-c2nn(-c3ccccc3)cc2/C=C(/C#N)C(=O)NC)cc1	PAD4 inh 15.5 | PAD4 FP conf 23.0
CCCCNC(=O)C[C@H]1C[C@@]2(C(=O)OC)C(=C[C@H](C(C)C)O[C@@H]2C2CC2)N(Cc2ccc(Cl)cc2Cl)C1=O	none (no result: eLon inh, PAD4 inh, GSTO1 counter)
Cc1occc1C(=O)NCc1cccs1	none
COC(=O)C/C=C/[C@@H](C)[C@H](NC(=O)OCC(Cl)(Cl)Cl)c1ccc(-c2ccccc2)cc1	none (no result: eLon inh, PAD4 inh, GSTO1 counter)
Cc1ccc2nc(-c3ccc(NC(=O)CSCC(=O)O)cc3)sc2c1	none
Cc1cc(=O)[nH]c(SCC(=O)Nc2cccc(Cl)c2F)n1	none (no result: eLon inh, PAD4 inh, GSTO1 counter)
Cc1cc(SC#N)cc(C)c1NC(=O)CCl	PAD4 inh 25.3, GSTO1 counter 65.7 | PAD4 FP conf inactive
Cc1cc(C(=O)CSc2nc(N)cc(N)n2)c(C)n1C1CC1	PAD4 inh 15.7 | PAD4 FP conf inactive
O=c1[nH]c(N2CCOCC2)cc2ccccc12	PAD4 inh 19.6 | PAD4 FP conf inactive
CC(C)C1OC2(C)OC(=N)C1(C#N)C(C#N)(C#N)C2c1ccccc1 (stereo unspecified)	PAD4 inh 19, PRMT1 inh 25 | PAD4 FP conf 16
C#CCN1C(C(=O)OC)CN(CCCCCC)CCS1(=O)=O (stereo unspecified)	none (no result: eLon inh, PAD4 inh, GSTO1 counter)
N#Cc1nc(N2CCCCC2)nc(N2CCOCC2)n1	PAD4 inh 18.5 | PAD4 FP conf 23.8
COC(=O)CCCC1=CC2=C(c3ccccc3)C(=O)C(C)(OC(=O)C3CCCC3)C(=O)C2=CN1C1CC1 (stereo unspecified)	none
O=C(O)c1cccc(NC2=C(Cl)C(=O)c3ccccc3C2=O)c1	none (no result: PAD4 inh, GSTO1 counter)
CC(=O)N[C@@H]1C[C@@H]2O[C@H](CO)CC[C@@H]2O[C@@H]1CCc1ccc(C#CC2(O)CCCC2)cc1	none (no result: eLon inh, PAD4 inh, GSTO1 counter)
Fc1ccc(-n2ncc3c(SCc4cccnc4)ncnc32)cc1	PAD4 inh 18 | PAD4 FP conf inactive
NC(=S)Nc1cccc2cccnc12	none
CCOCC(=O)Nc1nnc(Cc2ccc(OC)c(OC)c2)s1	none
Cc1ccc(S(=O)(=O)N/N=C\c2cc3c(cc2Br)OCO3)cc1	none
O=c1c2ccccc2sn1-c1ccc(F)cc1	PAD4 inh 42, PRMT1 inh 84 (no result: GSTO1 counter) | PAD4 FP conf 29
COC(=O)C1C2CC(=O)C(C2)C1C(=O)OC (stereo unspecified)	none (no result: PAD4 inh, GSTO1 counter)
Cc1ccc(CNC(=O)c2ccc3c(=O)c(O)c(-c4ccc(C)cc4)[nH]c3c2)cc1	none
CN1CCN(S(=O)(=O)c2cccc(C(=O)Nc3cccc([N+](=O)[O-])c3)c2)CC1	none
COC(=O)c1ccccc1-c1c2ccc(=N)cc-2oc2cc(N)ccc12	PAD4 inh active, PRMT1 inh active (no result: eLon inh, GSTO1 counter) | PAD4 FP conf 145
COC(=O)c1cccc(-n2sc3ccccc3c2=O)c1	PAD4 inh 55, PRMT1 inh 98 (no result: GSTO1 counter) | PAD4 FP conf 47
CN(C1CCCC1)C1CCN(C(=O)CNC(=O)/C=C/c2ccccc2)CC1	none
COc1ccc(CNC(=O)O[C@H]2CC[C@@]34CCCN3C(=O)CCC[C@H]4C2)cc1	none (no result: eLon inh, PAD4 inh, GSTO1 counter)
COc1ccc(C2C(C#N)=C(N)Oc3c2c(C)nn3-c2ccccc2)cc1Cn1nc(C)c([N+](=O)[O-])c1C (stereo unspecified)	PAD4 inh 42 | PAD4 FP conf inactive
O=C(CNc1ccc2ccccc2c1)N/N=C/c1ccccn1	none
COc1ccc(NC(=O)NC(C(F)(F)F)C(F)(F)F)cc1	PAD4 inh 14.8 | PAD4 FP conf inactive
Cc1nc(=S)c2ccccc2[nH]1	none
CC(C)C(=O)N(c1ccc2oc(=O)sc2c1)S(=O)(=O)c1ccccc1	PAD4 inh 23.7, PRMT1 inh 48.0 | PAD4 FP conf inactive
COc1ccc(-c2cccc3[nH]c4c(c23)CCN2C(=O)[C@H]3[C@H](C)ON(C)[C@H]3C[C@@H]42)cc1	none (no result: eLon inh, PAD4 inh, GSTO1 counter)
CN(CCO)c1cccc2c1S(=O)(=O)N(Cc1cn(Cc3cccc(F)c3)nn1)Cc1ccccc1O2	none (no result: eLon inh, PAD4 inh, GSTO1 counter)
COc1cc(CNc2ccc(O)cc2)cc(Br)c1OCc1ccccc1F	PAD4 inh 27.6, GSTO1 counter 85.7 (no result: TDP2 inh, PRMT1 inh) | PAD4 FP conf inactive
CCOC(=O)c1c2c3c(cccc3[nH]c1=O)C(=O)c1ccccc1-2	none
COc1ccc(OC)c(S(=O)(=O)N(C(C)=O)c2ccc3oc(=O)sc3c2)c1	PAD4 inh 25.1, PRMT1 inh 53.1 | PAD4 FP conf 15.5
COC(=O)Nc1ccc(SCC(=O)c2cccc([N+](=O)[O-])c2)cc1	PAD4 inh 25.8, PRMT1 inh 69.0 | PAD4 FP conf 18.8
COc1ccccc1-c1cnc2c(c1)C(=O)N([C@@H](C)CO)C[C@@H](C)[C@H](CN(C)C(=O)c1cccnc1)O2	none (no result: PAD4 inh, GSTO1 counter)
COc1ccc(NC(=O)NC(C)(C(F)(F)F)C(F)(F)F)cc1	none
Cc1nnc(SCC(=O)c2ccc(Cl)cc2)n(N)c1=O	PAD4 inh 25.8, PRMT1 inh 37.3 | PAD4 FP conf inactive
c1ccc(CCn2c3ccccc3c3nnc(SCc4ccc5nonc5c4)nc32)cc1	PAD4 inh 50.4 | PAD4 FP conf inactive
COc1ccc(OC)c(N/C(C)=C/C(=O)c2ccncc2)c1	PAD4 inh 23 | PAD4 FP conf inactive
CC(C)(C)OC(=O)n1ccc2ccc(-c3ccc4cc[nH]c4c3)cc21	none (no result: eLon inh, PAD4 inh, GSTO1 counter)
CC(C)Cc1ccc(-c2cc3nc(NCCc4ccc(S(N)(=O)=O)cc4)ccn3n2)cc1	none (no result: PAD4 inh, GSTO1 counter)
Cc1ccc(-n2sc3ccccc3c2=O)cc1	PAD4 inh 53, PRMT1 inh 76 | PAD4 FP conf 30
CC1CCN(C2=C(NS(=O)(=O)c3ccc(Br)cc3)C(=O)c3ccccc3C2=O)CC1	none
COc1ccc(N2C(=O)CSC23C(=O)N2CCCc4cccc3c42)cc1 (stereo unspecified)	PAD4 inh 22 | PAD4 FP conf 21
C=CCN1C(=O)[C@@H](CC(=O)NCC2CCCCC2)[C@]2(C(=O)OCC)CCCCC/C=C/12	none (no result: eLon inh, PAD4 inh, GSTO1 counter)
COC[C@@H](OC(C)=O)[C@H]1OCc2ccccc2[C@@H]1/C=C/c1ccccc1	none (no result: eLon inh, PAD4 inh, GSTO1 counter)
C[C@@H]1COc2cc(F)ccc2S(=O)(=O)N1C	none (no result: eLon inh, PAD4 inh, GSTO1 counter)
O=C(c1ccc(C#Cc2ccccc2)cc1)N1CCC(O)CC1	none (no result: eLon inh, PAD4 inh, GSTO1 counter)
OCc1ccccc1CNCc1ccccc1	none
Cc1ccc(F)c(NC(=S)Nc2cccc3ccccc23)c1	PAD4 inh 18 | PAD4 FP conf inactive
Cc1cc(Cl)ccc1OC(C)C(=O)NNC(=O)C1CCCCC1C(=O)O (stereo unspecified)	none (no result: PAD4 inh, GSTO1 counter)
O=S(=O)(c1ccc(F)cc1)N1CCN(Cc2cc3c(cc2Br)OCCO3)CC1	none (no result: GSTO1 counter)
